Laboratory results taken from ChEMBL document CHEMBL1158154, “Design and synthesis of novel 2-pyridone peptidomimetic falcipain 2/3 inhibitors” (Bioorg Med Chem Lett, 2008).

Columns and labels:
Plasmodium falciparum [1] = test: Antimalarial activity against chloroquine-sensitive Plasmodium falciparum 3D7 in human erythrocytes by [3H]hypoxanthine uptake; type: functional, organism-based
Procedure, shortened: (§1)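 P. falciparum kept in continuous culture in human erythrocytes; compounds tested in triplicate on parasite-infected red cells. Growth read as parasite [3H]-hypoxanthine incorporation, and IC50 derived from it. TM6 is a chloroquine-resistant strain and 3D7 a chloroquine-sensitive strain.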

Plasmodium falciparum [2] = test: Antimalarial activity against chloroquine-resistant Plasmodium falciparum TM6 in human erythrocytes by [3H]hypoxanthine uptake; type: functional, organism-based; procedure, shortened: as §1
[3] = target: T1, Cysteine protease falcipain-3 (Plasmodium falciparum, UniProt Q9NBA7); test: Inhibition of Plasmodium falciparum recombinant falcipain-3
T1 sequence (Q9NBA7 whole entry): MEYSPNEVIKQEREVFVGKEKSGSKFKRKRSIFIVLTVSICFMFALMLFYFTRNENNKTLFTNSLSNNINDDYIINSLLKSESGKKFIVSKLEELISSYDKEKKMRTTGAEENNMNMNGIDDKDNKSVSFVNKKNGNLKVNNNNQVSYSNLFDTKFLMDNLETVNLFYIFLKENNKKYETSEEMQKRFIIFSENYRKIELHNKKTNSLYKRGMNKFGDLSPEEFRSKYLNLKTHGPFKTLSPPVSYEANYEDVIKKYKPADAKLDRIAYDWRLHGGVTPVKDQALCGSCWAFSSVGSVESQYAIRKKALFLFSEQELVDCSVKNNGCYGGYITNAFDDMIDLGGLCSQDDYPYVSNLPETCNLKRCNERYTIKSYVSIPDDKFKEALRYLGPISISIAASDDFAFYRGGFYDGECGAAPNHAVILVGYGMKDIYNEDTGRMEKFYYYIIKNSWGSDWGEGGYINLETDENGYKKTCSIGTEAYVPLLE

Plasmodium falciparum [4] = test: Antimalarial activity against Plasmodium falciparum Itg2 in human erythrocytes by [3H]hypoxanthine uptake; type: functional, organism-based
Falcipain 2 = target: T2, Falcipain 2 (Plasmodium falciparum, UniProt Q9N6S8); test: Inhibition of Plasmodium falciparum recombinant falcipain-2
T2 sequence (Q9N6S8 whole entry): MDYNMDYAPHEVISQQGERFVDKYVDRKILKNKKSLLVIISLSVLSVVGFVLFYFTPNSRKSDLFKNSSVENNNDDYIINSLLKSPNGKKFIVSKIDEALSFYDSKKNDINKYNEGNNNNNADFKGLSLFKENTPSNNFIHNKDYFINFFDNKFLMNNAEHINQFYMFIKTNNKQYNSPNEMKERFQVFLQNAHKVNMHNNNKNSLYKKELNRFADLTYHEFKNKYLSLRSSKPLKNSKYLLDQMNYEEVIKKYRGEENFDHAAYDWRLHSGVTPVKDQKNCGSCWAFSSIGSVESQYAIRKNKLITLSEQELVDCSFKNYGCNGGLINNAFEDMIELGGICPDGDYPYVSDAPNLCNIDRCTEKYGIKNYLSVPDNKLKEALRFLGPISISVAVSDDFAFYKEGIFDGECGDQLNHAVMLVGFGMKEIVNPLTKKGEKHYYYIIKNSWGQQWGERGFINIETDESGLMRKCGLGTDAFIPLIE

IC50 (Plasmodium falciparum [4]) [µM] | Structure (SMILES) | IC50 (Plasmodium falciparum [1]) [µM] | IC50 (Plasmodium falciparum [2]) [µM] | IC50 [3] [µM] | IC50 (Falcipain 2) [µM]
 | O=C[C@H](Cc1ccccc1)n1cccc(NC(=O)OCc2ccccc2)c1=O | 37.3 | 36 |  | 
0.003 | CC(C)C[C@H](NC(=O)N1CCOCC1)C(=O)N[C@H](/C=C/S(=O)(=O)c1ccccc1)CCc1ccccc1 |  |  | 0.021 | 
 | O=C[C@H](CCc1ccccc1)n1cccc(NC(=O)OCc2ccccc2)c1=O | 31 | 22.7 | > 25 | 10.9
 | COC(=O)/C=C/[C@H](CCc1ccccc1)n1cccc(NC(=O)OCc2ccccc2)c1=O | 27.9 | 35.3 | > 25 | 19
 | O=C(Nc1cccn([C@H](/C=C/S(=O)(=O)c2ccccc2)Cc2ccccc2)c1=O)OCc1ccccc1 | 35.7 | 36 |  | 
 | O=C(Nc1cccn([C@H](/C=C/S(=O)(=O)c2ccccc2)CCc2ccccc2)c1=O)OCc1ccccc1 | 5.7 | 9 |  | 
